Non-standard residues stand in square brackets, D forms with d. Residues, ends and D or L forms follow the SMILES beside them. *: point of attachment. Sta = CC(C)C[C@H](N)[C@@H](O)CC(=O)O; Isovaleryl = CC(C)CC(=O)*
Tests used:
[1] = system: degradation activity of chloroplast extract (ATP-dependent, soluble metallopeptidase activity); test: Degradation assay with chloroplast extract; assay type: biochemical; settings: for effect on subfragment degradation in chloroplast extract: 30 min incubation, not shown
[2] = system: nonspecific protease activity in rabbit reticulocyte lysate; test: Nonspecific protease activity of the reticulocyte lysate; assay type: biochemical; settings: 2 mM PMSF, supernatant of preHSP21 processing reaction, 1 h at 24°C
Outline: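 To check lysate protease, [35S]methionine-labeled preHSP21 from reticulocyte lysate is processed 30 min at 24°C by bead-immobilized SPP. The supernatant holding the transit peptide subfragment is removed and incubated 1 h at 24°C, without inhibitor or with 2 mM PMSF. Remaining subfragment is read out.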

[3] = molecular target: SPP in chloroplast extract (Pisum sativum, UniProt Q40983); test: Conversion of transit peptide to subfragment in chloroplast extract; assay type: biochemical
Outline: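 [35S]methionine-labeled FD transit peptide is made by 3 min cleavage of preFD on immobilized SPP, then frozen, cleared and dialyzed. It is incubated with chloroplast extract (1:1) in 25 mM Hepes-KOH pH 7.5 at 24°C for 30 min with 1,10-phenanthroline at 0.1–10 mM. Percent substrate remaining is quantified by tricine SDS-PAGE.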

[4] = molecular target: T1, stromal processing peptidase (SPP) (Pisum sativum, UniProt Q40983); settings: 10 mM NEM in binding assay; data not shown
Outline: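 Recombinant biotin-tagged SPP from E. coli extract is captured on streptavidin magnetic beads. It is incubated 5 min at 24°C in 25 mM Hepes-KOH pH 7.5 with dialyzed [35S]methionine-labeled FD transit peptide or subfragment. Beads are washed twice in buffer, then eluted once with NaCl (0–1,000 mM), and the remaining material is released by boiling. Tricine SDS-PAGE, autoradiography and PhosphorImager quantification follow.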

[5] = molecular target: T1, stromal processing peptidase (SPP); test: Processing and transit peptide trimming by recombinant SPP; assay type: biochemical; settings: not shown
Outline: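 Time courses use reticulocyte-translated [35S]methionine precursors with biotin-tagged recombinant SPP (IPTG-induced E. coli, 30°C) bound to streptavidin magnetic beads. Reactions run in 25 mM Hepes-KOH pH 7.5, 2 mM PMSF, at 24°C, and are stopped by boiling in loading buffer. For preFD and preHSP21, 5 mM 1,10-phenanthroline is added at 2 or 5 min. Products are resolved by tricine SDS-PAGE and autoradiography.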

Chain of SPP in chloroplast extract (Q40983 143-1257): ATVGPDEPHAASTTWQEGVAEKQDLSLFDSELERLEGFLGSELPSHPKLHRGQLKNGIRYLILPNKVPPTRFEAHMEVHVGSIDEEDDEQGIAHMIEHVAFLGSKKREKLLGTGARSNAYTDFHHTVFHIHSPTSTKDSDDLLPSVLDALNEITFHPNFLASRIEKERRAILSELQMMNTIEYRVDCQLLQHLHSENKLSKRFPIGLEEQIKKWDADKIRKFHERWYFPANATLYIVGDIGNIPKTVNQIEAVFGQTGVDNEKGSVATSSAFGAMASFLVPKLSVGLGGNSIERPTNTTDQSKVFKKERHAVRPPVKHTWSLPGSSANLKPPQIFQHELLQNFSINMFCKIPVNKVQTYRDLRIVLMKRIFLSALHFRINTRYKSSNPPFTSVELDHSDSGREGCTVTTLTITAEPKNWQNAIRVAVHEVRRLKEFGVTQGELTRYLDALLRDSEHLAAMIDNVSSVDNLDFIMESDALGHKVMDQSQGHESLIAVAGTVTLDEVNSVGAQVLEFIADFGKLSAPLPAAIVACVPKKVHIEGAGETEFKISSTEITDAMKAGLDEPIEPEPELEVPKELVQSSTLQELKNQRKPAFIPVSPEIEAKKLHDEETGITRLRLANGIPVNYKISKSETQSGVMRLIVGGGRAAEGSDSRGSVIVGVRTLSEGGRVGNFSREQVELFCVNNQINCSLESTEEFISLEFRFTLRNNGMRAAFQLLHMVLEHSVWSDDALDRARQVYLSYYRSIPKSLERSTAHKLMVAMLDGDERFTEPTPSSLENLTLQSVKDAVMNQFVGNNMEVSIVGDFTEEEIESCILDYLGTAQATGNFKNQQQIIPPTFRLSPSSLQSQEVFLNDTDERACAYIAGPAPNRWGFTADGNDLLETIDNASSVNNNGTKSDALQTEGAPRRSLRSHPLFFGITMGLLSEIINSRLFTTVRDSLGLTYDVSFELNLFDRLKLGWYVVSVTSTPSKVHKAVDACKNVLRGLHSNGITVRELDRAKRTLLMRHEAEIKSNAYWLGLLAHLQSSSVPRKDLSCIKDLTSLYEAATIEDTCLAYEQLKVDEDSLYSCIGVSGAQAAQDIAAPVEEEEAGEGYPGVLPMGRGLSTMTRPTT
T1 sequence (Q40983 143-1257): as above

O=S(=O)(F)Cc1ccccc1 [PMSF]
effect on subfragment degradation in chloroplast extract ([1]; 10 mM inhibitor): None of these inhibitors significantly decreased
HSP21 transit peptide subfragment remaining [2]: ~90%

c1cnc2c(c1)ccc1cccnc12 [1,10-phenanthroline]
FD transit peptide subfragment remaining after 30 min in chloroplast extract ([1]; 1 mM 1,10-phenanthroline, 24°C): 86%
effect on degradation of the subfragment in chloroplast extract ([1]; 5 mM 1,10-phenanthroline, 30 min): inhibited
degradation of FD transit peptide subfragment in chloroplast extract ([1]; 10 mM 1,10-phenanthroline, 30 min, 24°C): no degradation
FD transit peptide left after 30 min in chloroplast extract ([3]; 1 mM 1,10-phenanthroline, 24°C): 16%
FD transit peptide remaining after 30 min in chloroplast extract ([3]; 10 mM 1,10-phenanthroline, 24°C): 80%
sensitivity of SPP relative to the degradation activity ([3]; SPP less sensitive than degradation activity): about tenfold

CC(C)CC(=O)N[C@H](C(=O)N[C@H](C(=O)N[C@@H](CC(C)C)[C@@H](O)CC(=O)N[C@@H](C)C(=O)N[C@@H](CC(C)C)[C@@H](O)CC(=O)O)C(C)C)C(C)C [pepstatin] (Isovaleryl-VV[Sta]A[Sta]-OH)
effect on subfragment degradation in chloroplast extract ([1]; 100 μM inhibitor): None of these inhibitors significantly decreased

CC(C)C[C@H](NC(=O)[C@H]1O[C@@H]1C(=O)O)C(=O)NCCCCN=C(N)N [E64]
effect on subfragment degradation in chloroplast extract ([1]; 100 μM inhibitor): None of these inhibitors significantly decreased

CCN1C(=O)C=CC1=O [NEM, N-ethylmaleimide]
effect on interaction between SPP and FD transit peptide [4]: disrupted the interaction
effect on subfragment degradation in chloroplast extract ([1]; 10 mM inhibitor): None of these inhibitors significantly decreased
effect on SPP cleavage of precursors [5]: inhibited

From paper PMC2164977 (The Journal of Cell Biology, 1999)
